Converted amounts (≈) assume the structure as drawn.
What was measured:
Assay type in all cases: functional
SF-268 = assay: Cytotoxicity against human SF-268 cells
Procedure, shortened: (§1)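 Human cancer cell panel: MCF-7 (breast), H-460 (lung) and SF-268 (central nervous system), run by the Monks et al. protocol; adriamycin served as the reference compound.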

NCI-H460 = assay: Cytotoxicity against human H460 cells; procedure, shortened: as §1
MCF7 = assay: Cytotoxicity against human MCF7 cell; procedure, shortened: as §1

SMILES | GI50 (SF-268) [µg/mL] | GI50 (NCI-H460) [µg/mL] | GI50 (MCF7) [µg/mL]
O=C(OC[C@@H]1O[C@@H](Oc2c(-c3ccc(O)cc3)oc3cc(O)cc(O)c3c2=O)[C@H](O)[C@H]1O)c1cc(O)c(O)c(O)c1 | > 10 | > 10 | 9 (≈ 15.8 µM)
O=C(OC[C@@H]1O[C@@H](Oc2c(-c3ccc(O)c(O)c3)oc3cc(O)cc(O)c3c2=O)[C@H](O)[C@H]1O)c1cc(O)c(O)c(O)c1 | 2.3 (≈ 3.92 µM) | 1.2 (≈ 2.05 µM) | 1.4 (≈ 2.39 µM)
O=C(OC[C@H]1O[C@@H](Oc2c(-c3ccc(O)c(O)c3)oc3cc(O)cc(O)c3c2=O)[C@H](O)[C@@H](O)[C@@H]1OC(=O)c1cc(O)c(O)c(O)c1)c1cc(O)c(O)c(O)c1 | > 10 | 3 (≈ 3.9 µM) | > 10
O=C(OC[C@H]1O[C@@H](Oc2c(-c3ccc(O)c(O)c3)oc3cc(O)cc(O)c3c2=O)[C@H](O)[C@@H](O)[C@@H]1O)c1cc(O)c(O)c(O)c1 | > 10 | > 10 | > 10
O=c1c(O)c(-c2ccc(O[C@@H]3O[C@@H](CO)[C@H](O)[C@H]3O)c(O)c2)oc2cc(O)cc(O)c12 | > 10 | 7.3 (≈ 16.8 µM) | 9.1 (≈ 21 µM)
